APP 5'UTR act – APP 5'UTR luciferase reporter activation; activation, % at 2 µM; AID 1276; SH-SY5Y APP 5'UTR luciferase reporter, luminescence; zero percent = DMSO vehicle wells; 1% of 190,000 active;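 active = activation above a set limit, based on mean plus 3 SD of controls, cut at about 140% in these data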
APP 5UTR inh – APP translation inhibition. AID 1285. 0.82% of 190,000 active. inhibition, % at 2 µM. SH-SY5Y APP 5'UTR-luciferase reporter, luminescence;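 active = inhibition above a set limit, derived from the sample mean plus 3 SD, cut at about 45% in these data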
NF-kB neuron act – raises NF-kB expression in human neuronal cells. fold change at 12.5 µM. NF-kB reporter expression; hits give high values. AID 1239. 1.6% of 190,000 active; in the data active = fold change above about 3.3
FLuc act counter – affects firefly luciferase, flagging false hits in luciferase stimulation screens; P08659; ATPlite luciferase biochemical, luminescence, 10 min; 0 = ATP-free wells, 1 = DMSO control; activation factor at 10 µM; 200,000 tested, under 10 active;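 active = luciferase activation factor, scaled between plate controls, of at least 2 with compound at 10 µM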
Target sequence (P08659 whole entry, looked up): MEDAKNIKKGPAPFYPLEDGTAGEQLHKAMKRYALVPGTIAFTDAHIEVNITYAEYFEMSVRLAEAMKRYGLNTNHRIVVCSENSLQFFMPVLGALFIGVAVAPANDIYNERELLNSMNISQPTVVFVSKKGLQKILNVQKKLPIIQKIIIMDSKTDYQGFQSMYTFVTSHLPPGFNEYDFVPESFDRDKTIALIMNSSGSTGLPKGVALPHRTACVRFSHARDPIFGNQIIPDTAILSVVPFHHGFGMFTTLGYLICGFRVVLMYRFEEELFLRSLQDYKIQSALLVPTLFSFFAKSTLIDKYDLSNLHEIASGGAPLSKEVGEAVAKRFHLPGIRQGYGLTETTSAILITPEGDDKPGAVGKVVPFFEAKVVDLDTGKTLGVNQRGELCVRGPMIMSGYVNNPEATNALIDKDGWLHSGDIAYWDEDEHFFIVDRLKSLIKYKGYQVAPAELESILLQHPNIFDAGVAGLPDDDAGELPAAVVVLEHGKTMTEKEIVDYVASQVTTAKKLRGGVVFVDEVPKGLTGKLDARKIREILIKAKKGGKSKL
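System: luciferase plus luciferin reagent, cell-free; medium: PBS as buffer for the ATP substrate; dosing: test compounds dosed from 2 mM stocks in 100% DMSO; timing: 10 min post-reagent at room temperature; measured by: luminescence measurement of luciferase light output; evaluation: luciferase activation, seen as luminescence increase over controls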
STAT1 act – increases IFN-gamma driven STAT1 reporter signal; NIH 3T3 STAT1-luciferase reporter, luminescence; 100% = IFN-gamma alone, no compound; activation (% of control), % at 5.5 µM; 2.6% of 200,000 active; AID 932;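 active = activation above the screen-wide mean activation plus 3 SD, cut at about 130% in these data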
FLuc inhib CS – inhibits firefly luciferase, flagging false hits in luciferase inhibition screens. P08659. ATPLite firefly luciferase biochemical luminescence, 10 min. inhibition, % at 10 µM. 1.5% of 200,000 active. AID 1006;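 active = inhibition above about 50% when tested at 10 µM, limit read from the data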
STAT1 activ conf – STAT1 activation, confirmation assay. shares compounds with STAT1 act. NIH 3T3 STAT1-luciferase reporter, IFN-gamma potentiation, luminescence; 100% = IFN-gamma EC80 alone, no compound. activation (% of control), % at 5.7 µM. 97% of 1,200 active. AID 1262;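 active = activation above a set limit carried over from the earlier primary STAT1 screen, cut at about 140% in these data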
NFkB act STAT1ct – activates NF-kappaB, counter-screen to STAT1 activators. shares compounds with STAT1 act. HEK293T NF-kB luciferase reporter, TNF-alpha stimulated, luminescence; 100% = TNF-alpha with vehicle only. activation (% of control), % at 5.7 µM. 43% of 1,200 active. AID 1306;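 active = activation above the mean of solvent-only control wells plus 3 SD, set per campaign, cut at about 130% in these data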;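 note: TNF-alpha given at a submaximal dose yielding about 80% of full reporter signal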
STAT3 act STAT1c – human STAT3 activation in STAT1 activator counter-screen. AID 1316. activation (% of control), % at 5.7 µM. 46% of 1,200 active. shares compounds with STAT1 act. U3A cells STAT3-luciferase reporter, IL-6, luminescence; cells lack STAT1; 100 = IL-6 alone, no compound effect;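 active = activation above the solvent-only control well mean plus 3 SD, set per plate batch, cut at about 110% in these data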;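 note: higher means more STAT3 reporter activation so hits are non-selective activators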
Each line names hits and unclear results; the compound was inactive in the other large screens (follow-up assays come after a bar, where shown). Compounds with a hit are over-represented: about 4.8% of the library has one in this group of screens.

Cc1ccc(C)c(NS(=O)(=O)c2cc(C(=O)N3CCCC3)ccc2Cl)c1	none
O=C(c1ccc(F)cc1)c1cc2ccccc2o1	NF-kB neuron act 3.6, STAT1 act 157 | STAT1 activ conf 174 | NFkB act STAT1ct inactive | STAT3 act STAT1c inactive
Cc1nc2nc(-c3cccs3)cn2nc1C	STAT1 act 152.5 | STAT1 activ conf 165.4 | NFkB act STAT1ct 134.4 | STAT3 act STAT1c inactive
CC(C)n1c(O)c(N=NC(=O)c2ccccc2NS(=O)(=O)c2cccs2)c2ccccc21	none
COc1ccc(Nc2nc(-c3cccs3)cs2)cc1	STAT1 act 182 | STAT1 activ conf 214 | NFkB act STAT1ct 151 | STAT3 act STAT1c 122
Cc1ccc(C(=O)N2CCc3ccccc32)o1	APP 5'UTR act 158.6, STAT1 act 164.7 | STAT1 activ conf 183.5 | NFkB act STAT1ct inactive | STAT3 act STAT1c inactive
S=C(NCCc1ccccc1)Nc1ccc(Br)cn1	none
Cn1nnc2cc(C(=O)Nc3ccc4ccccc4c3)ccc21	NF-kB neuron act 4.3, STAT1 act 154 | STAT1 activ conf 242 | NFkB act STAT1ct 138 | STAT3 act STAT1c inactive
COc1ccccc1Nc1nc(-c2cccs2)cs1	NF-kB neuron act 5.7, STAT1 act 171 | STAT1 activ conf 203 | NFkB act STAT1ct 143 | STAT3 act STAT1c 165
CCOc1ccc(NC(=O)c2cccs2)c([N+](=O)[O-])c1	STAT1 act 152 | STAT1 activ conf 189 | NFkB act STAT1ct inactive | STAT3 act STAT1c inactive
COc1cc(Cl)c(C)cc1NC(=O)c1cccc(OC)c1OC	none
NC(=O)N/N=C/c1cccc(OCc2ccc(F)cc2)c1	none
Oc1c(Cl)cc(Cl)cc1CNc1ccc(Br)cn1	none
CCOc1ccc(NC(=O)c2ccco2)c([N+](=O)[O-])c1	NF-kB neuron act 6, STAT1 act 164 | STAT1 activ conf 191 | NFkB act STAT1ct 136 | STAT3 act STAT1c inactive
O=C(NC12CC3CC(CC(C3)C1)C2)c1ccc(-c2cccc(Cl)c2)o1	APP 5'UTR act 192.5, STAT1 act 164.5 | STAT1 activ conf 209.6 | NFkB act STAT1ct 143.0 | STAT3 act STAT1c 127.9
CCN(CC)S(=O)(=O)c1cccc(C(=O)N/N=C/c2ccc([N+](=O)[O-])o2)c1	none
COc1cccc(NC(=O)Nc2ccc(C(C)(C)C)cc2)c1	NF-kB neuron act 4.3, STAT1 act 151 | STAT1 activ conf 178 | NFkB act STAT1ct inactive | STAT3 act STAT1c inactive
COc1cc(C=O)ccc1OCCOCCOc1ccccc1Cl	none
NS(=O)(=O)c1ccc(N/C=C\C(=O)c2ccncc2)cc1	none
Clc1ccc(-c2nnc(-c3ccccc3Cl)o2)cc1	APP 5'UTR act 202, NF-kB neuron act 5.3, STAT1 act 161, FLuc inhib CS 74 | STAT1 activ conf 218 | NFkB act STAT1ct inactive | STAT3 act STAT1c inactive
Cc1cc(/C=C(\C#N)C(=O)Nc2ccccc2F)c(C)[nH]1	APP 5'UTR act 147, NF-kB neuron act 5.5, STAT1 act 172 | STAT1 activ conf 235 | NFkB act STAT1ct 141 | STAT3 act STAT1c 116
ClC(Cl)(Cl)c1nc(N/N=C/c2ccncc2)c2ccccc2n1	none
CCC(C)n1ncn(-c2ccc(N3CCN(c4ccc(OC)cc4)CC3)cc2)c1=O (stereo not given)	none
COc1ccccc1C(=O)NNC(=O)c1ccc(Cl)cc1	none
Cc1ccccc1/C(N)=N/OC(=O)c1ccc(F)cc1	STAT1 act 183, FLuc inhib CS 92 (no result: NF-kB neuron act) | STAT1 activ conf 174 | NFkB act STAT1ct 135 | STAT3 act STAT1c inactive
CCCS(=O)(=O)N1CCN(Cc2c[nH]c3ccccc23)CC1	none
COc1ccc(/C=N/NC(=O)c2ccoc2C)cc1COc1c(C)cccc1C	none
CCSc1nnc2nc3[nH]c4c(C)cccc4c3nn12	STAT1 act 151.0 | STAT1 activ conf 148.6 | NFkB act STAT1ct inactive | STAT3 act STAT1c 123.3
O=C(COC(=O)CCC(=O)c1cccs1)Nc1ccccc1[N+](=O)[O-]	none
CN(c1ccccc1)S(=O)(=O)c1cc(C(=O)OCC(N)=O)ccc1Cl	none
CCOc1ccc(N(CC(=O)Nc2ccccc2C(=O)NC(C)CC)S(C)(=O)=O)cc1 (stereo not given)	none
O=c1/c(=C\c2ccc3c(c2)OCO3)sc2n1CCCN=2	NF-kB neuron act 4.7, STAT1 act 154 | STAT1 activ conf 200 | NFkB act STAT1ct 139 | STAT3 act STAT1c inactive
Nc1c(C(=O)O)cnc2c(-c3ccc(Cl)cc3)cnn12	NF-kB neuron act 4.93, STAT1 act 194.0, FLuc inhib CS 58.4 | STAT1 activ conf 219.3 | NFkB act STAT1ct inactive | STAT3 act STAT1c 152.1
CC(=O)Nc1cccc(C(=O)/C=C/c2ccc(C)cc2)c1	none
CN1CCN(C(=O)Nc2cccc3ccccc23)CC1	none
O=C(O)CCC(=O)Nc1ccc(-c2nnc(-c3ccco3)o2)cc1	none (no result: APP 5'UTR act, APP 5UTR inh)
NS(=O)(=O)c1ccc(N/C=C\C(=O)c2ccc(F)cc2)cc1	STAT1 act 156 | STAT1 activ conf 188 | NFkB act STAT1ct inactive | STAT3 act STAT1c 115
CCOC(=O)N/C(N)=N/c1nc2ccccc2s1	APP 5'UTR act 199.3, NF-kB neuron act 7.03, STAT1 act 166.4 | STAT1 activ conf 210.3 | NFkB act STAT1ct inactive | STAT3 act STAT1c inactive
CC(C)CC(=O)Nc1ccc2c(c1)oc1ccccc12	APP 5'UTR act 173, NF-kB neuron act 6.1, STAT1 act 152 | STAT1 activ conf 190 | NFkB act STAT1ct 134 | STAT3 act STAT1c inactive
CCCCn1cnc2c(sc3nc4c(cc32)CSC(C)(C)C4)c1=O	APP 5'UTR act 166, STAT1 act 152 | STAT1 activ conf 208 | NFkB act STAT1ct 134 | STAT3 act STAT1c inactive
Brc1ccc(-c2nnc(-c3ccco3)o2)cc1	STAT1 act 155 | STAT1 activ conf 181 | NFkB act STAT1ct inactive | STAT3 act STAT1c inactive
COc1ccc(OCC(=O)N/N=C/c2ccsc2)cc1	none
CC(C)(C)c1ccc(NC(=O)Nc2ccc(F)cc2)cc1	APP 5'UTR act 162, NF-kB neuron act 4.2, STAT1 act 176 | STAT1 activ conf 213 | NFkB act STAT1ct 138 | STAT3 act STAT1c 126
